pIC50: −log10 of the molar value.
Legend:
mouse PLA2G6 = target: T1, mouse PLA2G6 (Mus musculus, UniProt P97819); test: Competitive gel ABPP; assay type: biochemical; details: membrane lysate 1 mg/mL of transfected HEK293T cells, FP-Rh
T1 sequence (P97819 1-807): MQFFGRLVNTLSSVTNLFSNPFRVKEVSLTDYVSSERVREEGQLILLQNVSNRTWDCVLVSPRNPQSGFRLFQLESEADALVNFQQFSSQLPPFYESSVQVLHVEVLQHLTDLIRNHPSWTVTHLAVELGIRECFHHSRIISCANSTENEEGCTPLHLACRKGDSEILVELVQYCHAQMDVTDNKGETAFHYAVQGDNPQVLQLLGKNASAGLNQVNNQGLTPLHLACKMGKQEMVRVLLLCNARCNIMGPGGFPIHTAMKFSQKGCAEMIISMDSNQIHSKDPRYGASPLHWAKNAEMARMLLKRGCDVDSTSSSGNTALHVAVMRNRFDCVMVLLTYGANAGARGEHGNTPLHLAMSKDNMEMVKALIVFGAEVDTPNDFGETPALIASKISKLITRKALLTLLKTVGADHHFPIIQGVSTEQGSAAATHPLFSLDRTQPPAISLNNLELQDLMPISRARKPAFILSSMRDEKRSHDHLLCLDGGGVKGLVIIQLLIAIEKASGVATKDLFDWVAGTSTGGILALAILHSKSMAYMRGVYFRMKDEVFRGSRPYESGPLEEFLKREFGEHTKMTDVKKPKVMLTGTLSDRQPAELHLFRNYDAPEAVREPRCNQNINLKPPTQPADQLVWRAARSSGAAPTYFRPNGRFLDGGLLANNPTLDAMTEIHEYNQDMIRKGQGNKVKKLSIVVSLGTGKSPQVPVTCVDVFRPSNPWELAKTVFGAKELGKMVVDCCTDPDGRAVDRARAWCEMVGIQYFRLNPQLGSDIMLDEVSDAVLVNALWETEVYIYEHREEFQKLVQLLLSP
Summary of the method: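 HEK293T cells transiently transfected with mouse PLA2G6 cDNA (pCMV-SPORT6); membrane lysate (1 mg/mL) prepared. Lysate pre-exposed to test compound, then labelled with FP-Rh (1 μM final, 45 min, 37 °C). Gel band intensity compared with a control-treated sample.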

ABHD12 [1] = target: T2, ABHD12 (Mus musculus, UniProt Q99LR1); test: Ex vivo gel-based competitive ABPP; assay type: in vivo
T2 sequence (Q99LR1 1-398): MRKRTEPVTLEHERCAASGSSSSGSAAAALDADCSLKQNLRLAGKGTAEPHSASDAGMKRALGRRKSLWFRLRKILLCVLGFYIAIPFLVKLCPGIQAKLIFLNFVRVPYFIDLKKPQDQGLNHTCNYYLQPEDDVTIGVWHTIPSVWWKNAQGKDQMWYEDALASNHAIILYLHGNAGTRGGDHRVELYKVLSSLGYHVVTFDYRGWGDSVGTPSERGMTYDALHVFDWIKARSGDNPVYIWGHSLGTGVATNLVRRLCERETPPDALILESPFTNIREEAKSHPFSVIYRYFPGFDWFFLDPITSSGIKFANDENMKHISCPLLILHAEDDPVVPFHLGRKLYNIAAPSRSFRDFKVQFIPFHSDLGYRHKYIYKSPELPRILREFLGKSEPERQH

ABHD12 [2] = target: T3, ABHD12 (Homo sapiens, UniProt Q8N2K0); test: Gel-based competitive ABPP; assay type: cell-based; details: 24 h treatment, JJH350 probe
T3 sequence (Q8N2K0 1-398): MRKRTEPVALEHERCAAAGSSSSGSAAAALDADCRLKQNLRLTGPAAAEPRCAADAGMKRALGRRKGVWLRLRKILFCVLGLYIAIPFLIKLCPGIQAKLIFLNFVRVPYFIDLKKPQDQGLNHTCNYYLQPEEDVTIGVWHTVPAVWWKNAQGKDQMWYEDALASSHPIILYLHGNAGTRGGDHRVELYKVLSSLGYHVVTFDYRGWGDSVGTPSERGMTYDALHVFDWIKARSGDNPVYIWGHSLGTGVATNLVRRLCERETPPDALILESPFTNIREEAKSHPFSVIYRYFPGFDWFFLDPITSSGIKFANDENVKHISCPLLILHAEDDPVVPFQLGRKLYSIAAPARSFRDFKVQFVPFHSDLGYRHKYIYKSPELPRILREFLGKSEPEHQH
Summary of the method: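 PBMCs collected from the gradient interface, red cells lysed (5 min, room temperature) and plated in DPBS at 2.26 × 10⁵ cells/cm²; adherent monocytes attach within 1–2 h. After in situ treatment, proteome (1 mg/mL) labelled with JJH350 (2 μM final, 45 min, 37 °C), clicked and run on gel. ABHD12 band intensity is normalised to the control sample (100%).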

serine hydrolases = test: ABPP of brain serine hydrolase activities from treated mice; assay type: in vivo, mouse; details: gel- and MS-based ABPP, more than 65 other serine hydrolases quantified
Summary of the method: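 Mice dosed i.p. with test compound (30 mg/kg) or vehicle and killed after 4 h (isoflurane, then cervical dislocation). Brain membrane serine hydrolase activities quantified by MS-based ABPP. Each protein's value is the mean of median peptide ratios (treated vs vehicle) ± SEM, from n = 4 or 3 independent samples per compound.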

THP-1 cells = test: Targeted LC-MS of; assay type: cell-based, human; details: 4 h
Summary of the method: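 THP-1 cells (6 million in 10 mL) incubated with test compound or DMSO for 4 h at 37 °C, 5% CO₂. Cells washed twice with ice-cold DPBS and stored at −80 °C, then analysed by targeted LC-MS metabolomics for lyso-PS and PS species.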

LCMV clone 13 = details: mouse, in vivo
ABHD12 [3] = target: T3, ABHD12; assay type: cell-based
Summary of the method: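 THP-1 cells (6 million in 10 mL) given test compound (1–1000 nM) or DMSO for 4 h at 37 °C, 5% CO₂, then washed twice in ice-cold DPBS. Membrane proteome incubated with 17:1 lyso-PS (100 μM final), 20 min, 37 °C. Readout is the LC-MS 17:1 FFA/15:0 FFA ratio minus the JJH350 (10 μM)-treated membrane background. IC50 fitted as log(inhibitor) vs normalized response.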

FC(F)(F)Oc1ccc(Oc2ccnc(N3CCC(NC(=S)Nc4cccnc4)CC3)c2Cl)c(Cl)c1 [DO264, N-3-pyridyl-N’-(1-[3-chloro-4-{2-chloro-4-(trifluoromethoxy)phenoxy}pyridine-2-yl]piperidin-4-yl)thiourea]
inhibition of recombinantly expressed PLA2G6 (mouse PLA2G6): nor did the compound inhibit | brain ABHD12 activity at 48 h post-dosing (ABHD12 [1]; 30 mg/kg, i.p.): partial recovery | time post-treatment over which inhibition of brain ABHD12 activity was observed (ABHD12 [1]; 30 mg/kg, i.p.): 4 to 24 h | brain ABHD12 activity, ex vivo analysis with JJH350 probe (ABHD12 [1]; C57BL/6 mice, 30 and 60 mg/kg, i.p. (4 h or 24 h) or p.o. (4 h)): complete inhibition | inhibition of ABHD12 in peripheral tissues of mice (ABHD12 [1]; i.p., 30 mg/kg, 4 h, FP-Rh and JJH350 probes): selectively inhibited | ABHD12 activity in primary human macrophages (ABHD12 [2]): inhibits ABHD12 activity | selectivity for ABHD12 in vivo (serine hydrolases): excellent selectivity | 20:4 PS lipids of THP-1 cells (THP-1 cells; 0.001-1 μM): concentration-dependent increase | lyso-PS content of THP-1 cells (THP-1 cells; DO264 0.001-1 μM, (S)-DO271 1 μM): substantial elevations | pathological response to Cl13 infection, in comparison to (S)-DO271 (LCMV clone 13): heightened pathology | pro-inflammatory chemokines in BALF compared to control group (LCMV clone 13): increases | total protein in bronchoalveolar lavage fluid (BALF) compared to control group (LCMV clone 13): increases | fraction of treated ABHD12(−/−) mice that died prior to sacrifice at day 10 (LCMV clone 13; ip, 30 mg/kg): 30-40% | pIC50 (ABHD12 [3]): 7.59

Source: publication PMC6263940 (Nature chemical biology, 2018)
